E coli Lon inh = E. coli protease La inhibition | inhibition, % at 7.94 µM | purified E. coli Lon protease, fluorescence polarization | AID 602123 | hit rate 0.42% among 360,000 | P0A9M0; in the data active means inhibition above about 13%, passing the limit was not always enough;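 further: 0% = enzyme with probe and DMSO and 100% = no enzyme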
Target sequence (P0A9M0 whole entry, looked up): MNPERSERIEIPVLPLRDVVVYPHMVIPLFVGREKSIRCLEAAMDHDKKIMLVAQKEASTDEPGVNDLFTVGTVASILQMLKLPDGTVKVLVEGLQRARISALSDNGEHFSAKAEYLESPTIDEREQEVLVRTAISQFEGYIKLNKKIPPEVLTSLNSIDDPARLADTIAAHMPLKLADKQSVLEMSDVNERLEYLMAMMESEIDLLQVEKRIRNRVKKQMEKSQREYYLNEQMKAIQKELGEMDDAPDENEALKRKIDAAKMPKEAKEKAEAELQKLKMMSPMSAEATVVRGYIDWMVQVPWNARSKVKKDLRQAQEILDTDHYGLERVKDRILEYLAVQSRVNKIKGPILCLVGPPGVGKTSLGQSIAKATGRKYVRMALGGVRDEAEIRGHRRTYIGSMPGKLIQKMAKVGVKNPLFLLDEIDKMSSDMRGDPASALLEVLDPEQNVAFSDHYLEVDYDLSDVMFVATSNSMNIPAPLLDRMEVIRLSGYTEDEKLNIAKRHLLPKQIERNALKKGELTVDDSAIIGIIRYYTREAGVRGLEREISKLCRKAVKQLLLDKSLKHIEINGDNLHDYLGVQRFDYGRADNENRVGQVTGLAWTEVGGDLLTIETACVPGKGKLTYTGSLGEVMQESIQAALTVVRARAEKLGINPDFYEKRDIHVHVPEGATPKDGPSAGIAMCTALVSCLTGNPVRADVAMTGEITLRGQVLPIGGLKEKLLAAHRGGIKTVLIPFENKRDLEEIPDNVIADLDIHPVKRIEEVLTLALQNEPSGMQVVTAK
PAD4 FP inh = blocks human protein arginine deiminase 4. recombinant PAD4, RCA probe fluorescence polarization. hit rate 0.41% among 330,000. AID 485272. Q9UM07. inhibition, % at 6.36 µM;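 active means percent inhibition above a cutoff equal to the mean of all tested compounds plus 3 SD, cut at about 15% in these data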;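 further: 0% = PAD4 with RCA probe and DMSO and 100% = probe without PAD4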
PRMT1 FP inh = PRMT1 (human) inhibition, primary screen. recombinant PRMT1, activity-based probe fluorescence polarization. Q99873. inhibition, % at 2.79 µM. hit rate 1.3% among 370,000. AID 652257;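 active means inhibition above about 21% made by adding two undisclosed values, limit read from the data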
GSTO1 inh = blocks human GSTO1 in RBBP9 counter-screen. hit rate 1.1% among 300,000. P78417. AID 1974. recombinant GSTO1, activity-based probe fluorescence polarization. inhibition, % at 5.96 µM;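 active means inhibition above the campaign mean inhibition plus 3 SD, cut at about 35% in these data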;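 further: 0% = GSTO1-1 with DMSO and 100% = wells lacking GSTO1-1 enzyme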
TDP2 absorb = TDP2 (human) inhibition, absorbance primary screen; O95551; recombinant TDP2, T5PNP hydrolysis, p-nitrophenol absorbance 415 nm; inhibition, % at 12.8 µM; hit rate 0.34% among 370,000; AID 720702;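 active means inhibition above the mean of all tested compounds plus 3 SD, set per campaign, cut at about 25% in these data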;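 further: 0% = DMSO with enzyme and 100% = buffer with substrate but no TDP2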
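Assay system: Recombinant human TDP2 | Quantity: 120 nM TDP2 per well | Incubation: 2 h at 37 °C | Signal: Epi absorbance | Evaluation: Percent inhibition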
Numbers without * were called inactive; i = inactive; nt = no result given; ! = not confirmed by another sample. This is a sample that favours compounds with a hit; in the whole collection about 2.5% have one here.

SMILES | E coli Lon inh | PAD4 FP inh | PRMT1 FP inh | GSTO1 inh | TDP2 absorb
O=C(OC12CCCN(C1)/C(=C/c1cccc(Cl)c1)C2)c1ccco1 (stereo unspecified) | nt | nt | 1 | nt | -2
CC(=O)Nc1ccc(C(/C=C/c2ccccc2)Cc2ccccc2)cc1 (stereo unspecified) | nt | nt | 0 | nt | 2
COc1ccccc1C(C)NS(=O)(=O)c1cccs1 (stereo unspecified) | nt | 97* | nt | -3 | nt
CC[C@@H](CCCCCCCn1ccc2ccccc21)CCC(=O)N(c1ccccc1)c1ccccc1 | nt | nt | 4 | nt | 2
Cc1cc(NS(=O)(=O)c2ccc(Nc3nc(-c4sc(N)nc4C)cs3)cc2)no1 | -4 | -21 | nt | 37* | nt
CCN(CC)S(=O)(=O)c1cccc(C(=O)N/N=C/c2cccc(O)c2O)c1 | -7 | -12 | 10 | 43* | -15
O=C1C=CC2=C3c4cc(O)c(O)cc4CC3(O)COC2=C1O (stereo unspecified) | 12 | nt | 56* | nt | 4
CCC(Oc1ccccc1)C(=O)NCCOC (stereo unspecified) | 2 | 3 | 22* | 3 | -14
Cc1occc1-c1nnc(SCC(=O)Nc2ccccn2)n1-c1ccccc1 | nt | nt | -1 | nt | 8
Cc1ccc2c(c1)C1C=CCC1C(C(=O)O)N2 (stereo unspecified) | nt | 7 | nt | 54* | nt
O=C(OCc1ccccc1)c1ccc(NCc2cc(O)ccc2O)cc1 | -2 | nt | 22* | nt | 0
Cc1cccc(NC(=S)NCc2cccn2C)c1 | 1 | 2 | 5 | 37* | -3
N#CC1=C(N)Oc2n[nH]c(-c3ccccc3)c2C1c1cccnc1 (stereo unspecified) | -2 | -16 | 0 | 17 | -3
CNC(=O)OCc1nc(SC2CCCCO2)n(C)c1COC(=O)NC (stereo unspecified) | -12 | nt | -5 | nt | 7
CC1(C)Cc2c(c(-c3ccccc3)[nH]c(=O)c2C#N)CS1 | -9 | 1 | -2 | -2 | 4
C=C1C(=O)C23CCC4C(C)(C(=O)OC)CCCC4(C)C2CCC1(O)C3 (stereo unspecified) | 7 | nt | 29* | nt | 1
CCOC(=O)NC1(NC(C)C)Oc2ccccc2O1 | 3 | -2 | 11 | 37* | 6
Cc1cccc(S(=O)(=O)N2CCn3cccc3C2C)c1 (stereo unspecified) | 3 | 6 | 5 | nt | 7
O=Cc1[nH]c2ccccc2c1N(C(=O)CCl)c1ccc([N+](=O)[O-])cc1 | -5 | 11 | 6 | 73* | 1
O=C1c2cccc3cccc(c23)C(=O)N1CCN1CCN(CC(O)COCc2ccc(Cl)cc2)CC1 (stereo unspecified) | 11 | 2 | 2 | -5 | -3
CN(C)c1ccc(/C=N/N=C2/NC(=O)/C(=C/c3ccc([N+](=O)[O-])cc3)S2)cc1 | -19 | 0 | 0 | 49* | -6
O=C(NC1CCC1)c1ccc(C#CC2CC2)c[n+]1[O-] | nt | nt | -2 | nt | -3
C=CCN1[C@H](Cc2ccccc2)COc2cc(N3CCSCC3)ccc2S1(=O)=O | nt | nt | 0 | nt | -2
COC(=O)/C=C/c1ccc2c(c1)OCO2 | 0 | -3 | 1 | -2 | 0
CC(=O)Nc1ccc(SCC(=O)Nc2oc(C)c3c(C)n[nH]c(=O)c23)cc1 | 1 | 5 | 27* | 13 | 1
SMILES | E coli Lon inh | PAD4 FP inh | PRMT1 FP inh | GSTO1 inh | TDP2 absorb
Cc1cc(C)c(CSc2nnnn2-c2ccc(C(=O)O)cc2)c(C)c1 | -10 | 3 | -3 | 4 | -10
Nc1nc(O)c(N=Nc2ccc(S(N)(=O)=O)cc2)c(=O)[nH]1 | nt | nt | 5 | nt | -9
O=C1c2ccccc2C(=O)N1c1cccc(-c2csc(Nc3ccc4c(c3)OCO4)n2)c1 | nt | -1 | nt | 62* | nt
O=c1[nH]c(CS(=O)(=O)c2ccccc2)nc2ccccc12 | -4 | -6 | 3 | 13 | 9
O=C(Nc1ccc2[nH]c3c(c2c1)CCCC3)c1ccco1 | 10 | -2 | 3 | 35* | -3
Cc1ccc(S(=O)(=O)N2CN(Cc3ccco3)c3nc4ccccc4nc32)cc1 | 3 | 16* | 10 | 11 | 11
O=C(CNC(=O)c1ccco1)OCN1C(=O)c2ccccc2C1=O | -3 | -1 | 4 | 37* | -9
COc1ccc(OC)c(NC(=O)COC(=O)/C=C/c2ccco2)c1 | 4 | 1 | 23* | nt | -21
CCCCOc1cccc(C2C(C(=O)c3ccc(C)o3)=C(O)C(=O)N2c2nnc(C)s2)c1 (stereo unspecified) | -56 | nt | 23* | nt | 3
O=S1(=O)Nc2c(ccc3cccnc23)-c2ccccc21 | 3 | -1 | nt | 55* | nt
COC(=O)c1cc(C)sc1NC(=O)CSc1ncccn1 | -6 | 2 | 22* | 11 | -5
CCC1Oc2ccccc2N(CC(=O)NCc2cccs2)C1=O (stereo unspecified) | -8 | 1 | -3 | 37* | 2
Cc1ccc(S(=O)(=O)NCCSc2nnnn2-c2cc(C)ccc2C)cc1 | -4 | -5 | 6 | 35* | -5
N=C1/C(=C\c2coc3ccc(O)cc3c2=O)C(=O)N=C2SC=CN12 | -233 | -12 | 31* | 57* | 2
COc1cc(/C=C2/C(=O)N(c3ccccc3)N=C2C)ccc1OS(=O)(=O)c1ccccc1 | nt | 36* | nt | 36* | nt
CCCCC1=CC2=CC(=O)C(C)(OC(=O)c3ccc(Cl)nc3)C(=O)C2=CO1 (stereo unspecified) | nt | 20* | nt | 26 | nt
Cc1ccc(N(CC(O)CN2CCCCC2)S(=O)(=O)c2ccc(C)cc2)cc1 (stereo unspecified) | 2 | -8 | 3 | 8 | -1
O=C(OCc1cn(Cc2ccccc2C(F)(F)F)nn1)N1CCOCC1 | nt | nt | -4 | nt | 5
O=C1C=C(c2ccccc2)C(=O)N1Nc1ccccc1 | 1 | 0 | 22* | 0 | -6
Cc1ccc(SCc2cc(=O)c3c(=O)n(-c4ccccc4)[nH]c3[nH]2)cc1 | 1 | 2 | 22* | -101 | -8
CC(=O)N1CCN(C(=O)c2ccc3oc(CCCc4ccccc4)nc3c2)CC1 | -3 | -4 | 1 | 1 | -6
Cc1cc(C)c(S(=O)(=O)NCCSCc2ccco2)c(C)c1 | -8 | 0 | 24* | nt | -4
CCOC(=O)NC1(Nc2ccc(C)cc2)Oc2ccccc2O1 | 6 | -3 | 37* | 82* | -8
O=C(O)CN1C(=O)/C(=C\c2cc([N+](=O)[O-])ccc2OCc2ccccc2Cl)SC1=S | -5 | -9 | 19 | 10 | 14
Oc1ccc(N2CCN(C(c3cccs3)c3nnnn3CCc3ccccc3)CC2)cc1 (stereo unspecified) | 5 | 2 | 22* | 18 | -5
Cc1cc(-c2n[nH]c(=S)n2N=Cc2ccc(-c3ccccc3)cc2)n[nH]1 | nt | nt | 8 | nt | 6
Cc1cc2cc(CNC(=O)c3ccc4c(c3)OCO4)ccc2n1C | 25* | 7 | 1 | 6 | 9

High-throughput results as filed in PubChem.
